# Source: PubChem
# HSF-1 act – increases HSF-1 driven luciferase reporter signal | activation, % at 9 µM | hit rate 1.7% among 300,000 | NIH3T3-HGL HSF-1 luciferase reporter, MG132, 8 h; 100% = twice DMSO control signal | AID 504408;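 active = mean replicate activation of at least 50% with a set share of replicates each reaching 50%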;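 also: 0% = median of the neutral control wells and 100% = twice that signal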
# PvdQ inh – P. aeruginosa PvdQ acylase inhibition | hit rate 0.063% among 340,000 | AID 488965 | inhibition, % at 10 µM | purified PvdQ acylase, fluorescence plate reader; in the data active = inhibition above about 30%, passing the limit was not always enough;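 also: 0% = vehicle neutral wells and 100% = reference inhibitor wells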
# PfHsp90 set2 – inhibits growth of yeast expressing Plasmodium falciparum Hsp90. S. cerevisiae expressing PfHsp90, BacTiter-Glo ATP, 48 h; yeast lacking PDR1 and PDR3 efflux regulators. inhibition, % at 9.4 µM. hit rate 0.32% among 310,000. AID 504621;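 active = every replicate shows inhibition above about 80%, whatever the replicate mean, limit read from the data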;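 also: 0% = DMSO neutral controls and 100% = 20 µM radicicol positive controls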
# T cruzi inh – blocks replication of Trypanosoma cruzi; T. cruzi beta-gal in NIH3T3, luminescence, 90 h; inhibition, % (test concentration not listed); hit rate 1.4% among 300,000;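 active = mean inhibition across valid replicates above about 55%, limit read from the data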;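 also: signal also drops with host cell toxicity which is not excluded here; 0% = plate median of DMSO wells and 100% = zero luminescence signal; higher percent means less beta-gal luminescence so fewer parasites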
#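 Incubation – ≥90 h infection period, 3 h prior cell attachment · System – NIH/3T3 fibroblasts plus reporter T. cruzi · Doses – compound pinned at 50 nL/well, DMSO · Read-out basis – percent inhibition of parasite-derived β-gal signal · Signal – luminescent β-galactosidase signal after 60 min lysis · Also added – 5000 T. cruzi trypomastigotes/well · Medium – Low-serum DMEM with 2% FBS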
# Glyco luc inh – blocks N-linked glycosylation in D54 reporter cells; reporter increase, % at 12.5 µM; D54 ERlucT glycosylation luciferase reporter, 24 h; percent of 100 nM tunicamycin response; hit rate 0.23% among 360,000; AID 588692;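 active = mean luciferase reporter signal, scaled so untreated is 0 and the glycosylation-blocking control 100, at or above a set limit in every replicate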;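 also: luciferase carries N-glycosylation sites so blocking glycosylation raises the light; 0% = median of neutral control wells and 100% = median of 100 nM tunicamycin wells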
# CaV13 ICDI inh – Primary screen for inhibitors of IQ motif and Ca2+-dependent inactivation inhibitor domain binding in CACNA1D, Förster resonance energy transfer in living cells, … | hit rate 0.098% among 340,000 | HEK cells, CFP/YFP FRET ICDI-IQ, plate reader, 10 min; percent FRET-ratio fall versus neutral wells | inhibition, % at 12.3 µM | AID 743397;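 active = mean replicate inhibition of at least 30% and at least 1% of replicates passing that level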;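 also: 0% = median of the neutral control wells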
# * hit, by the source's call; u = inconclusive; x = no result shown. Sampled rows, rich in hits. Any-hit rate of the full collection: about 3%.
SMILES,HSF-1 act,PvdQ inh,PfHsp90 set2,T cruzi inh,Glyco luc inh,CaV13 ICDI inh
Cc1ccc(C(c2cc(Cl)c3cccnc3c2O)N2CCN(C)CC2)cc1 (stereo not given),11,9,107*,30,43*,x
Fc1ccccc1/C=N/Nc1nc(-c2ccccn2)nc2ccccc12,5,x,x,55*,x,x
COc1ccc(C(O)c2nc(-c3cccc4cccnc34)cs2)cc1 (stereo not given),x,x,x,x,-2,-5
OC(CN1CCOCC1)Cn1cnc2ccccc21 (stereo not given),-3,-13,37,-9,-1,-1
Nc1nc2c(-c3ccc(Br)cc3)nnn2c2ccccc12,56*,-19,-29,-4,-10,-3
CCOC(=O)C1(CCOc2ccccc2)CCN(Cc2ccc3nonc3c2)CC1,-19,-7,-16,67*,-6,-6
CC(=O)N/C(N)=N/c1nc2cc([N+](=O)[O-])ccc2o1,72*,-15,3,-5,1,-4
COc1ccc(CC(C)N2CCN(Cc3ccccc3)CC2)c(OC)c1 (stereo not given),-12,-7,-43,61*,1,-8
O=C(Nc1nc2ccccc2s1)C1CCN(S(=O)(=O)c2cc([N+](=O)[O-])ccc2Cl)CC1,-13,-3,-15,59*,-1,-2
Nc1ccn(CCCN2CCN(C(=O)C3CC3)CC2)c(=O)n1,x,x,x,x,1,-2
CCCC12CN3CC(C)(CN(C1)C3c1ccc([N+](=O)[O-])o1)C2=O (stereo not given),-8,-9,-25,17,4,-8
CC1(C)Cc2c(sc3[nH]c(=S)n(Cc4ccco4)c(=O)c23)CO1,40,-2,-13,1,16,-6
OCC1(CCCc2ccccc2)CCN(Cc2cnc(N3CCOCC3)s2)CC1,11,-9,4,59*,-2,-7
N#C/C(=C\c1ccc(Cl)cc1)c1nc2ccccc2o1,75*,-4,-100,-22,1,-3
COc1cc(/C=N/NC(=O)c2ccc(-c3ccccc3)cc2)cc(OC)c1OC,-36,-7,31,2,33*,-15
CC(C)(C)c1ccc(C(=O)CC(Sc2ccc(Cl)cc2)C(=O)O)cc1 (stereo not given),56*,-9,81*,60*,1,-8
O=C(NCc1ccccn1)[C@@H]1CCCN1C(=O)[C@@H]1CCCN1C(=O)c1cccc2ccccc12,x,x,x,x,x,-6
O=C(c1ccccc1)c1coc2c1C(=O)c1ccccc1C2=O,-19,0,-13,-11,-10,-2
Nc1[nH]c(C(=O)c2ccc(Br)cc2)c(-c2c(F)cccc2F)c1C(=O)NCCc1c[nH]c2ccccc12,x,x,x,x,x,-18
CCc1ccc2c(COC(=O)c3n[nH]c4ccccc34)cc(=O)oc2c1,u,-4,x,10,-2,-6
CC(C)OC(=O)N(C)C[C@H]1OCc2cn(nn2)CCCC(=O)N([C@@H](C)CO)C[C@@H]1C,x,x,x,x,x,-5
CCOC(=O)c1cnn(-c2ccccc2)c1N,7,7,3,-37,1,x
CCCCn1c(N)c(N(CCC(C)C)C(=O)c2ccc([N+](=O)[O-])s2)c(=O)[nH]c1=O,40,-2,-8,64*,3,-7
N#C/C(=N/Nc1ccc([N+](=O)[O-])cc1)C(=N)N1CCCCC1,42,-7,-12,23,-7,8
O=C(NCc1ccccc1)[C@@H]1CCCN1C(=O)[C@H]1CCCN1C(=O)c1ccc(Cl)c(Cl)c1,x,x,x,x,x,-6
Cc1ccccc1C(=O)NCCOc1ccccc1Cl,70*,-18,1,-6,-9,-4
COc1ccccc1/C=C/c1ccc2cccc(O)c2n1,18,2,-26,56*,10,-4
C/C(Cn1nnc([N+](=O)[O-])n1)=N\NC(=O)c1ccc(Cl)c(Cl)c1,-19,-2,-11,66*,1,-7
COC(=O)C(C)N(C(=O)c1ccc(Cl)cc1)c1c(C)cccc1C (stereo not given),5,-1,x,8,-2,-9
